The record followed here is PMC4797071 (ACS chemical neuroscience, 2015).

Data set [1] concerns primary cortical neuronal cells. The data set can be described thus: Aβ induced toxicity, MTS assay with primary neuronal cultures. Format: cell-based, mice. The conditions noted are these: for protection from Aβ toxicity at 10 µM peptide: 10 µM Aβ(1–42), MTS, Aβ alone ~35% cell viability. The method in brief: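 Cortical neurons from E15.5 mouse embryos, matured in neurobasal medium. Aβ(1–42) at 1 mg/mL in PBS, diluted to 10 µM with or without test peptide or mutant TTR at varying doses. Added at 6 DIV alongside vehicle and controls. At 8 DIV, MTS reagent for 2–3 h, absorbance 490 nm. Significance versus vehicle and versus Aβ set at p < 0.05.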

Data set [2] can be described thus: Peptide self-assembly by photoinduced cross-linking. The format is physicochemical. The conditions noted are these: peptide 36 µM, not cross-linked, boiled, denaturing gel, silver staining. In short, it runs like this: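 Peptides at 36 µM in PBSA, 1 h at 37 °C, then photo-cross-linked (PICUP) and heated 95 °C for 5 min. Non-cross-linked samples boiled for comparison. Separated on 10–20% Tris-Tricine gel; silver stained.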

For data set [3], the target named is T1, Aβ(1–40) (Homo sapiens, UniProt P05067). The data set can be described thus: Thioflavin T. The format is biochemical. To be noted: 28 µM Aβ, 2.8 µM peptide or protein, 37 °C, 1, 5, 24, 48 h. In short, it runs like this: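 Aβ(1–40) urea/glycine stock diluted into PBSA; 28 µM alone or with 2.8 µM peptide or mutant TTR, incubated at 37 °C. At 1, 5, 24 and 48 h, aliquots diluted 14-fold into 10 µM ThT in PBSA. Excitation 440 nm, emission 460–500 nm; intensity at 480 nm used. Three serial spectra averaged, ThT-in-PBSA background subtracted; some samples from two independent experiments.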

Data set [4] is described as follows: Peptide self-association by light scattering. To be noted: peptide alone 80 µM, 37 °C, after 1 h of incubation; data not shown. The format is physicochemical.
For data set [5], the target named is T1, Aβ(1–40). The data set can be described thus: Aβ aggregate growth kinetics by dynamic light scattering. Format: biochemical. To be noted: method not specified. The method in brief: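 Aβ(1–40) relyophilized from 50% ACN and stored as a urea/glycine stock; thawed, sonicated 2 min and diluted into PBSA. 140 µM Aβ alone or with 14 µM peptide, 0.45 µm filtered into a cuvette held at 37 °C. 488 nm laser; intensity at 90° recorded over 10 h and normalized to total mass concentration; z-averaged hydrodynamic diameter from the autocorrelation function by cumulants.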

T1 sequence (P05067 672-711 limits assumed): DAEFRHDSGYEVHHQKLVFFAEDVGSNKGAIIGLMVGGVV

Turning to “SKV^DPPTIAALLSPYSYSQ (head to tail) [CG2]”, the “protection from Aβ toxicity at 10 µM peptide” value in data set [1] was “no protective effect”.
In the case of SKVVT^DPPRYTIAALLSPYSYSQ [LG3], in data set [2], the “bands in the absence of cross-linker” value is given as ~ 5 kDa. The “effect on ThT fluorescence increase up to 48 h” value on Aβ(1–40) [3] is recorded as “at most a minor inhibitory effect”. Besides, the “protection from Aβ toxicity at 10 µM peptide” value in data set [1] is given as “no protective effect”. The “light scattered above background (self-association)” value in data set [4] is “did not scatter light above background”.
Regarding SKV^DPPTIAALLSPYSYSQ [LG2], the “effect on Aβ aggregation (summary statement)” value at Aβ(1–40) [5] is listed as “nor did they affect Aβ aggregation”. Moreover, the “inhibition of Aβ toxicity (summary statement)” value in data set [1] (summary, concentration not given) is reported as “nor did they affect Aβ aggregation or inhibit Aβ toxicity”.
